Here are results for 1 compound from ChEMBL document CHEMBL4732088, “Identification and optimization of piperlongumine analogues as potential antioxidant and anti-inflammatory agents via activation of Nrf2” (Eur J Med Chem, 2021).

Active and inactive are the calls of the source. The rule behind the calls is not given here.

The target in assay [1] is T1, Nuclear factor erythroid 2-related factor 2 (Mus musculus) (UniProt Q60795).
T1 sequence (whole entry): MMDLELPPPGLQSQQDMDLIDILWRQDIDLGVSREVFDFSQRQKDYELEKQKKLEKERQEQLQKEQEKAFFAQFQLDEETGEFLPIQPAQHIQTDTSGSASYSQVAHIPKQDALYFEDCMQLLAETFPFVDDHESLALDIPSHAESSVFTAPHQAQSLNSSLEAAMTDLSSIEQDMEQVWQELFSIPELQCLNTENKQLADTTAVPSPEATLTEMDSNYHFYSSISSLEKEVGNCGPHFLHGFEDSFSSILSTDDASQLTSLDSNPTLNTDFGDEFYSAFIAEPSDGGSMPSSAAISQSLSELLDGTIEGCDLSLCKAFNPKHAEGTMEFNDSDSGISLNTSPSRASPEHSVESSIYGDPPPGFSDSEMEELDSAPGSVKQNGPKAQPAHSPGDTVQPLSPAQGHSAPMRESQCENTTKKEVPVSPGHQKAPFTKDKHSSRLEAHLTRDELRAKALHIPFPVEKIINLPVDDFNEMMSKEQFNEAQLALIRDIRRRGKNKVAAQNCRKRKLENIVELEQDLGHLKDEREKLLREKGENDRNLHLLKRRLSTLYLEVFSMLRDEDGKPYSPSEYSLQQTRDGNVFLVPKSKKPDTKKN
Nature of the assay: Activation of Nrf2 in mouse BV2 cells assessed as upregulation of TrxR1 protein expression after 24 hrs by Western blot analysis. Type of assay: cell-based. The note with it: BV-2, filed as activator, dose 5-20 µM. Put shortly: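 BV2 microglia exposed to compound for 24 h over a concentration series; Nrf2, NQO1, HO-1, TrxR1, GCLM and GCLC protein levels read by Western blot.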

For assay [2], the system named is PC-12. Kind of assay: Protection against 6-OHDA-induced apoptosis in rat PC12 cells assessed as early apoptotic cells at 5 uM incubated for 24 hrs by annexin V FITC/propidium iodide staining based flow cytometry (reference value: 19.2 %). Format: functional.
The test system of assay [3] is PC-12. Kind of assay: Protection against H2O2-induced oxidative damage in rat PC12 cells assessed as intracellular ROS level by measuring mean fluorescence intensity at 20 uM pretreated with compound followed by H2O2 stimulation by DCFH-DA staining based flow cytometry (reference value: 233032.55). Type of assay: functional.
For assay [4], the system named is PC-12. Nature of the assay: Neuroprotective activity against H2O2-induced cell death in rat PC12 cells at 20 uM preincubated for 30 mins in presence of brusatol followed by H2O2 stimulation and measured after 24 hrs by MTT assay. Format: functional, cell-based. The note with it: time 24.5 hrs. Summed up:
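PC12 cells incubated 30 min with compound (20 μM) plus brusatol (10 nM) or ZnPP (10 nM), then insult for 24 h (H₂O₂ stated as 150 μM); viability by MTT.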

Assay [5] relates to PC-12. Nature of the assay: Protection against 6-OHDA-induced apoptosis in rat PC12 cells assessed as late apoptotic cells at 5 uM incubated for 24 hrs by annexin V FITC/propidium iodide staining based flow cytometry (reference value: 7.6 %). Format: functional.
Assay [6] relates to PC-12. Kind of assay: Neuroprotective activity against 6-OHDA-induced cell death in rat PC12 cells assessed as cell viability at 20 uM preincubated for 30 mins in presence of ZNPP […] and measured after 24 hrs by MTT assay. Format: functional, cell-based. Conditions: time 24.5 hrs.
Assay [7] has as its system PC-12. Kind of assay: Neuroprotective activity against H2O2-induced cell damage in rat PC12 cells preincubated for 24 hrs followed by H2O2 treatment by MTT assay. Type of assay: functional, cell-based. The note with it: dose 5-20 µM. Summed up: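 PC12 cells pretreated 24 h with compound (5, 10, 20 μM), then H₂O₂ (200 μM) or 6-OHDA (150 μM); viability by MTT; mean ± SD, three independent experiments.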

For assay [8], the system named is PC-12. Kind of assay: Protection against H2O2-induced apoptosis in rat PC12 cells assessed as early apoptotic cells at 20 uM incubated for 24 hrs by annexin V FITC/propidium iodide staining based flow cytometry (reference value: 3.9 %). Type of assay: functional.
The test system of assay [9] is PC-12. Nature of the assay: Prevention of 6-OHDA-induced calcium overload in rat PC12 cells assessed as reduction in intracellular free calcium by measuring mean fluorescence intensity at 20 uM pretreated with compound followed by 6-OHDA addition measured after 24 hrs by Fluo-3AM based fluorescence assay (reference value: 6708.18%). Format: functional.
Assay [10] concerns the target T2, Nuclear factor erythroid 2-related factor 2 (Rattus norvegicus) (UniProt O54968).
T2 sequence (whole entry): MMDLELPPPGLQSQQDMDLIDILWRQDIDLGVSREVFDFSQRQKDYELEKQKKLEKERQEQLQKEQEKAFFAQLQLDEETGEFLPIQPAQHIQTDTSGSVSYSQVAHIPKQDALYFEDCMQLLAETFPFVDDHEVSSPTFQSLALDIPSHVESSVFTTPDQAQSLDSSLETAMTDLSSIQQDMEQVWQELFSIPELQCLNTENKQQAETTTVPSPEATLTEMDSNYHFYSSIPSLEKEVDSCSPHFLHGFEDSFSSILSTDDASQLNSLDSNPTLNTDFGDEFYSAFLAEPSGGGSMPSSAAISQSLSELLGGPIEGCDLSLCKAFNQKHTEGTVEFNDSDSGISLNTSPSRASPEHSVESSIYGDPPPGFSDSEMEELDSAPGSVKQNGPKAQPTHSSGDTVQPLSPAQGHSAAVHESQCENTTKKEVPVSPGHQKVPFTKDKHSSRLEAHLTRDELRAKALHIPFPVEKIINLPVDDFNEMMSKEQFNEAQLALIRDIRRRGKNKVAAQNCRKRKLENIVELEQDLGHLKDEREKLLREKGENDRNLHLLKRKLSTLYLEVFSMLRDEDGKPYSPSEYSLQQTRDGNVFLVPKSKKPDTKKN
Nature of the assay: Activation of Nrf2 in rat PC12 cells assessed as increase in GCLM protein level after 24 hrs by Western blot analysis. Type of assay: cell-based. The note with it: PC-12, filed as activator, dose 5-20 µM. Summed up:
(§1)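 PC12 cells treated with compound for 24 h at rising concentrations; NQO1, HO-1, TrxR1, GCLM, GCLC protein detected by Western blot.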

For assay [11], the system named is PC-12. Nature of the assay: Protection against 6-OHDA-induced apoptosis in rat PC12 cells assessed as viable cells at 20 uM incubated for 24 hrs by annexin V FITC/propidium iodide staining based flow cytometry (reference value: 72.0 %). Conditions: read-out: Activity. Type of assay: functional.
Assay [12] addresses T1, Nuclear factor erythroid 2-related factor 2 (Mus musculus). Nature of the assay: Activation of Nrf2 in mouse BV2 cells assessed as decrease in LPS-induced NO production pretreated with compound followed by LPS stimulation after 18 hrs by Griess reagent based assay. Type of assay: cell-based. The note with it: BV-2, filed as activator, dose 5-20 µM. Put shortly:
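BV2 microglia pretreated with compound, then LPS (1µg/mL) for 18 h; NO in medium measured by Griess method; mean ± SD, n = 3.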

Assay [13] addresses T2, Nuclear factor erythroid 2-related factor 2 (Rattus norvegicus). Kind of assay: Activation of Nrf2 in rat PC12 cells assessed as increase in NQO1 protein level after 24 hrs by Western blot analysis. Conditions: PC-12, filed as activator, dose 5-20 µM. Format: cell-based. Summed up: as §1
The test system of assay [14] is PC-12. Nature of the assay: Protection against 6-OHDA-induced mitochondrial dysfunction in rat PC12 cells assessed as change in mitochondrial membrane potential at 10 uM pretreated with compound followed by 6-OHDA addition by JC-1 staining based flow cytometry (reference value: 73.2 %). Format: functional. Put shortly: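 Mitochondrial membrane potential in PC12 cells pretreated with compound (5, 10, 20 μM), then exposed to H₂O₂ (200 μM) or 6-OHDA (150 μM). JC-1 staining, red-to-green fluorescence shift read by flow cytometry. Mean ± SD, n = 3.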

Consider `CCN(C)C(=O)N1CCN(C(=O)/C=C/c2ccc(F)cc2)C1=O`, for which the Activity result in [1] was “Dose-dependent effect”; in assay [2], 11.1%; in assay [5] it was 6.4%; in [7] it was “Dose-dependent effect”; in assay [8], 2.3%; in assay [10], “Dose-dependent effect”. Also, the Activity result in assay [12] is “Dose-dependent effect”; in assay [13], “Dose-dependent effect”; in assay [14], 83.6%. For the same compound, the figures for the Flu intensity in assay [3] and in [9] were 130822.7 and 4161.82, respectively. In addition, the outcome in assay [4] and in assay [6] was inactive. The viability at 20 µM in assay [11] stood at 89%.
